Test results as given in PMC3517057 (ChemMedChem, 2012).
Each block holds one compound with its values, some of them ahead of it.

Tests used:
mGlu5 [1] = biological target: T1, mGlu5 (Rattus norvegicus, UniProt P31424); assay: mGlu5 calcium mobilization assay; type: cell-based
[2] = tested on: 68 primary molecular targets (GPCRs, kinases, ion channels); assay: Ricerca LeadProfilingScreen radioligand binding panel; settings: 10 µM
[3] = Exposure following oral dosing in mice; type: in vivo
mGlu5 [4] = biological target: T1, mGlu5; assay: Effect on glutamate CRC in rat cortical astrocytes; type: cell-based; settings: 300 nM, 1 µM, 30 µM 18k
mGlu1–4 and mGlu6–8 = assay: Selectivity against other mGlu receptors; type: cell-based; settings: 10 µM
C57Bl/6J mice [5] = assay: Operant sensation seeking; type: in vivo
[6] = Metabolic stability in human liver microsomes; type: in vitro ADME; settings: 1 µM, 15 min, 37 °C, NADPH
In short: (§1)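 Test compound at 1 µM was incubated with human or mouse liver microsomes in phosphate buffer with NADPH cofactor, for 15 min at 37 °C with shaking.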

mice [7] = assay: Marble burying model of anxiety; type: in vivo; settings: for Inhibition of marble burying: 15 minute pretreatment; for Sedation: marble burying study, i.p., all dosing groups
In short: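 Mice were scored for burying glass marbles in deep bedding. Test compound or the MTEP positive control (15 mg/kg) was given i.p. in 10% tween 80 vehicle 15 min before testing. Testing ran from 15 to 45 min post dose, with n=12 per dosing group. Significance was P < 0.05 vs vehicle by Dunnett's test.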

[8] = Metabolic stability in mouse liver microsomes; type: in vitro ADME; settings: 1 µM, 15 min, 37 °C, NADPH
In short: as §1

[9] = Plasma and brain exposure after intraperitoneal dosing in mice; type: in vivo, male CD-1 mice; settings: 10 mg/kg i.p.
In short: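 Male CD-1 mice received 10 mg/kg i.p. as a microsuspension in 10% tween 80, with two mice per time point. Brain and plasma were sampled at 0.5, 1, 3 and 6 h post dose.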

adenosine A3 receptor = biological target: T2, adenosine A3 receptor (Homo sapiens, UniProt P0DMS8); assay: Ricerca LeadProfilingScreen radioligand binding, adenosine A3 receptor; settings: 10 µM
T2 sequence (P0DMS8 1-318): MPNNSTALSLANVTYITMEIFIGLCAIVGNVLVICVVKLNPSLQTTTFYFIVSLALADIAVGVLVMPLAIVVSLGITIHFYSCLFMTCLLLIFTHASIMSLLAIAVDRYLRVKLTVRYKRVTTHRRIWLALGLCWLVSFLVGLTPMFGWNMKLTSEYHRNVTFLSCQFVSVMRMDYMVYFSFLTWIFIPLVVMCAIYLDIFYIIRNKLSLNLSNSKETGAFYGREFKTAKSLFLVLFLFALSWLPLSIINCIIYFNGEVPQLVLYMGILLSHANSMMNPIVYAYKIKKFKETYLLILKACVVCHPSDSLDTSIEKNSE
In short: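 The test compound was run at 10 µM in a commercial profiling panel of radioligand binding assays covering 68 primary molecular targets, including GPCRs, kinases and ion channels.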

rat mGlu5 = rat mGlu5 (Rattus norvegicus, UniProt P31424); assay: Glutamate-induced ERK1/2 phosphorylation in HEK293 cells expressing rat mGlu5; type: cell-based; settings: 10 nM to 1 µM 18k
[10] = Protein binding in mouse plasma; type: in vitro ADME; settings: rapid equilibrium dialysis
[11] = Binding to mouse brain homogenates; type: in vitro ADME; settings: rapid equilibrium dialysis
mice [12] = settings: cited from earlier work
C57Bl/6J mice [13] = settings: low doses; cited from earlier work
[14] = mGlu5 calcium mobilization, average of at least three determinations

T1 sequence (P31424 21-1203): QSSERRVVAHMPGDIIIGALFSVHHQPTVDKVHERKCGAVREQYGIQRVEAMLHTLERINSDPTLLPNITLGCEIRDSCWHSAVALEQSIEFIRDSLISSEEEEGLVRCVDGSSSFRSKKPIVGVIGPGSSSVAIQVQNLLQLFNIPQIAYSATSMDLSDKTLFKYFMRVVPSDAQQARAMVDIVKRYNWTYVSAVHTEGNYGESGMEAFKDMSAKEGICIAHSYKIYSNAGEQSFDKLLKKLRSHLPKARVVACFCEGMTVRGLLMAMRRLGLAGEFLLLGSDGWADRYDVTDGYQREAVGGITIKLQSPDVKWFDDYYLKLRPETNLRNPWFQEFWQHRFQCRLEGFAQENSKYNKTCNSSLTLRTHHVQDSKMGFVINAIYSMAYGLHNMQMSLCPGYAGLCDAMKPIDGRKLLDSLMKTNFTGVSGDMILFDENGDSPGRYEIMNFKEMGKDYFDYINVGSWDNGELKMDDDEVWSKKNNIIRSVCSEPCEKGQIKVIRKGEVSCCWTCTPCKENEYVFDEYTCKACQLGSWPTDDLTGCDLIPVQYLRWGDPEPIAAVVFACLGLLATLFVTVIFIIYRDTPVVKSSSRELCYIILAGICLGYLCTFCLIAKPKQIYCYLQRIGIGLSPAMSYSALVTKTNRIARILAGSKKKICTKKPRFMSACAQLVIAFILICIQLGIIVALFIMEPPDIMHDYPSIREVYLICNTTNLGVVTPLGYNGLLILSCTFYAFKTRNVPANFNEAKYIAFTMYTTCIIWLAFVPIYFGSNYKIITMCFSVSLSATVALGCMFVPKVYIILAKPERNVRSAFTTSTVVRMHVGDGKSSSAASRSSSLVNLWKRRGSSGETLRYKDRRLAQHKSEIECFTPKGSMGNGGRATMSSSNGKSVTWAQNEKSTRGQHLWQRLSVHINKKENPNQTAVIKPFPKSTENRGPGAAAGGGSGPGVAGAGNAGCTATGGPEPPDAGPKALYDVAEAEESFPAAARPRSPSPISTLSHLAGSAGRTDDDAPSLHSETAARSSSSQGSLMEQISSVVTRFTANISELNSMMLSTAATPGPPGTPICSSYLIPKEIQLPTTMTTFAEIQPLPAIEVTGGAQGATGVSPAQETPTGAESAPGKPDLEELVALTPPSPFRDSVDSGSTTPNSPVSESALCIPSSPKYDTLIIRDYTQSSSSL
Chain of rat mGlu5 (P31424 21-1203): as above

IC50 (mGlu5 [1]; [14]): > 10000 nM
SMILES: N#Cc1cnc(Nc2nc3ccccc3o2)nc1-c1cccs1 [18ee]

IC50 (mGlu5 [1]; [14]): 62 ± 10 nM
SMILES: COc1ccccc1-c1nc(Nc2nc3ccccc3o2)ncc1C#N [18g]

IC50 (mGlu5 [1]; [14]): 6580 ± 1670 nM
SMILES: CCOc1ccccc1-c1nc(Nc2nc3ccccc3o2)ncc1C#N [18r]

IC50 (mGlu5 [1]; [14]): 2580 ± 1170 nM
SMILES: N#Cc1cnc(Nc2nc3ccccc3o2)nc1-c1ccc(F)c(F)c1 [18t]

IC50 (mGlu5 [1]; [14]): 375 ± 90 nM
SMILES: N#Cc1cnc(Nc2nc3ccccc3o2)nc1-c1ccc(Cl)cc1F [18y]

IC50 (mGlu5 [1]; [14]): 217 ± 10 nM
SMILES: COc1cc(F)ccc1-c1nc(Nc2nc3ccccc3o2)ncc1C#N [18z]

IC50 (mGlu5 [1]; [14]): 89 ± 32 nM | IC50 (mGlu5 [1]; original batch of virtual screen hit (ChemDiv), 10-point CRC): 75 nM
SMILES: N#Cc1cnc(Nc2nc3ccccc3o2)nc1-c1ccccc1 [compound 13]

Further lines, the compound ahead of its results:

SMILES: N#Cc1cnc(Nc2nc3ccccc3o2)nc1-c1ccc(F)cc1 [18k]
Inhibition of radioligand binding in 68-target panel [2]: inhibition of more than 50% of radioligand binding was observed only in the adenosine A3 receptor assay | Exposure in plasma and brain [3]: no exposure above detectable limits in either plasma or brain | Effect on glutamate concentration response curve (mGlu5 [4]): induced a rightward shift in the glutamate concentration response curve (CRC) and reduced the maximal effect of glutamate | Activity against other mGlu receptors (mGlu1–4 and mGlu6–8): no observable activity | Efficacy in OSS (C57Bl/6J mice [5]; both 30 and 56.6 mg/kg doses i.p., P < 0.05 vs. vehicle): significant efficacy | Progressive ratio responding for OSS stimuli (C57Bl/6J mice [5]; i.p., dose response): dose dependently reduced progressive ratio responding for OSS stimuli | Effect on responding for a food reinforcer (C57Bl/6J mice [5]; i.p., food control): no significant effects | Stability in liver microsomes [6]: Enhanced stability relative to 13 | Inhibition of marble burying (mice [7]; 56.6 mg/kg i.p. (highest dose), P < 0.05 vs. vehicle): Significant inhibition of marble burying | Sedation (mice [7]): No sedation was observed | Stability in liver microsomes [8]: Enhanced stability relative to 13 | IC50 (mGlu5 [1]; [14]): 91 ± 22 nM | Brain AUC [9]: 1006 ng·h/g | Plasma AUC [9]: 224 ng·h/mL | Brain [ ] ([9]; 0.5 h): 136 ng/mL | Brain:Plasma ratio ([9]; 0.5 h): 4.3 | Plasma [ ] ([9]; 0.5 h): 31.8 ng/mL | average brain concentration ([9]; 30 minutes): 0.41 µM | Brain [ ] ([9]; 1 h): 283 ng/mL | Brain:Plasma ratio ([9]; 1 h): 4.4 | Plasma [ ] ([9]; 1 h): 64.7 ng/mL | brain concentration ([9]; 1 hour post dose): 850 nM | Brain [ ] ([9]; 3 h): 193 ng/mL | Brain:Plasma ratio ([9]; 3 h): 4.3 | Plasma [ ] ([9]; 3 h): 45.4 ng/mL | Brain [ ] ([9]; 6 h): 68 ng/mL | Brain:Plasma ratio ([9]; 6 h): 7.4 | Plasma [ ] ([9]; 6 h): 9.2 ng/mL | brain to plasma ratio ([9]; exposure ratio, to 1): more than 4 | inhibition of binding (adenosine A3 receptor): 73% | Effect on ERK1/2 phosphorylation response to glutamate (rat mGlu5): blocked the effect of glutamate in a concentration dependent manner | bound to mouse plasma [10]: 99.4% | bound to mouse brain homogenates [11]: 99.5%

SMILES: N#Cc1cnc(Nc2nc3ccccc3o2)nc1-c1ccc(C(F)(F)F)cc1 [18m]
IC50 (mGlu5 [1]; [14]): > 30000 nM

SMILES: Cc1cccc(C#Cc2ccccc2)n1 [MPEP]
Efficacy in marble burying model (mice [12]): effective

SMILES: Cc1nc(C#Cc2cccnc2)cs1 [MTEP, reference compound]
Inhibition of marble burying (mice [7]; 15 mg/kg i.p., positive control): Robust inhibition of marble burying | Sedation (mice [7]): No sedation was observed

SMILES: OCCN1CCN(CC/C=C2/c3ccccc3Sc3ccc(C(F)(F)F)cc32)CC1 [cis-flupenthixol]
Responding for OSS stimuli (C57Bl/6J mice [13]): increased responding for OSS stimuli

SMILES: CN1CC(=O)NC1=NC(=O)Nc1cccc(Cl)c1 [fenobam]
Efficacy in marble burying model (mice [12]): effective
